The results in this text go back to ChEMBL document CHEMBL3414559, “Novel C-4 heteroaryl 13-cis-retinamide Mnk/AR degrading agents inhibit cell proliferation and migration and induce apoptosis in human breast and prostate cancer cells and suppress growth of MDA-MB-231 human breast and CWR22Rv1 human prostate tumor xenografts in mice” (J Med Chem, 2015).

A word on the GI50: it is the concentration giving 50% growth inhibition. The low end stands for greater sensitivity of the cells, the high end for lower sensitivity of the cells.

Series [1] deals with MCF7. As to the kind of experiment: Reduction in peIF4E protein expression in human MCF7 cells at 0.63 uM to 20 uM after 24 hrs by SDS-PAGE and Western blotting method. The class given is functional, cell-based. In outline:
(§1)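 MCF-7, MDA-MB-231 and MDA-MB-468 cells, kept in RPMI 1640 with 10% FBS, were exposed for 24 h to a range of concentrations, with DMSO vehicle controls. Equal protein from lysates was separated by SDS–PAGE and probed for Mnk1, Mnk2, peIF4E, eIF4E and cPARP. GAPDH reprobing served as loading control.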

The test system of series [2] is LNCaP. As to the kind of experiment: Reduction in Mnk1 protein expression in human LNCAP cells at 0.6 uM to 20 uM after 24 hrs by SDS-PAGE and Western blotting method. The class given is functional, cell-based. The essentials:
(§2)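 LNCaP cells (RPMI 1640, 10% FBS) exposed 24 h to 0.6–20 μM, DMSO vehicle control; equal protein on SDS–PAGE, immunoblotted for fAR, Mnk1/2, peIF4E, cyclin D1 and cleaved PARP; β-actin reprobe for loading.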

Series [3] concerns MCF7. As to the kind of experiment: Reduction in Mnk2 protein expression in human MCF7 cells at 0.63 uM to 20 uM after 24 hrs by SDS-PAGE and Western blotting method. The class given is functional, cell-based. In outline: (§3)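 Breast cancer cells in RPMI 1640 with 10% FBS treated 24 h at indicated concentrations, DMSO vehicle control; equal protein loaded on SDS–PAGE and immunoblotted for Mnk1, Mnk2, peIF4E, eIF4E and cleaved PARP; blots reprobed for GAPDH as loading control.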
On the technique in general: In western blotting, separated proteins are transferred to a membrane and probed.

For another series, the system named is Mus musculus. Nature of the series: Toxicity in human MDA-MB-231 cells xenografted athymic nude mouse assessed as induction of toxic signs at 20 mg/kg, ip dosed once daily for 5 days per week for 28 days. The settings on record: in vivo.
Series [4] concerns MDA-MB-468. As to the kind of experiment: Induction of apoptosis in human MDA-MB-468 cells assessed as increase in c-PARP formation at 0.63 uM to 20 uM after 24 hrs by SDS-PAGE and Western blotting method. The class given is functional, cell-based. In outline:
as §3

Series [5] has as its system MDA-MB-231. As to the kind of experiment: Induction of apoptosis in human MDA-MB-231 cells assessed as increase in c-PARP formation at 0.63 uM to 20 uM after 24 hrs by SDS-PAGE and Western blotting method. The class given is functional, cell-based. In outline: as §3
Series [6] concerns MDA-MB-231. Nature of the series: Antitumor activity against human MDA-MB-231 cells xenografted in nude mouse assessed as reduction in Bcl2 protein expression at 20 mg/kg, ip dosed once daily for 5 days per week for 28 days by SDS-PAGE and Western blotting method. In general terms: A xenograft is tissue or cells of one species grown in another, often human tumour cells in immunodeficient mice.

Series [7] has as its system MDA-MB-468. Nature of the series: Reduction in Mnk1 protein expression in human MDA-MB-468 cells at 0.63 uM to 20 uM after 24 hrs by SDS-PAGE and Western blotting method. The class given is functional, cell-based. The essentials: as §3
A short description of series [8]: Growth inhibition of human PC3 cells by MTT assay. The settings on record: PC-3. The class given is functional. In outline:
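Cells grown in RPMI 1640 with 10% FBS, plated at 2500 cells/well, treated across a dose range; growth read by MTT. GI50 taken from dose–response curves by nonlinear regression, at least three independent experiments.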

Series [9] has as its system LNCaP. Nature of the series: Induction of apoptosis in human LNCAP cells assessed as reduction in cyclin D1 levels at 0.6 uM to 20 uM after 24 hrs by SDS-PAGE and Western blotting method. The class given is functional, cell-based. In outline:
as §2

Series [10] relates to MDA-MB-468. As to the kind of experiment: Reduction in peIF4E protein expression in human MDA-MB-468 cells at 0.63 uM to 20 uM after 24 hrs by SDS-PAGE and Western blotting method. The class given is functional, cell-based. The essentials: as §1
Series [11] concerns MDA-MB-231. As to the kind of experiment: Antitumor activity against human MDA-MB-231 cells xenografted in nude mouse assessed as reduction in cyclin D1 protein expression at 20 mg/kg, ip dosed once daily for 5 days per week for 28 days by SDS-PAGE and Western blotting method.
Series [12] concerns the target T1, Androgen receptor (Homo sapiens) (UniProt P10275).
T1 sequence (whole entry): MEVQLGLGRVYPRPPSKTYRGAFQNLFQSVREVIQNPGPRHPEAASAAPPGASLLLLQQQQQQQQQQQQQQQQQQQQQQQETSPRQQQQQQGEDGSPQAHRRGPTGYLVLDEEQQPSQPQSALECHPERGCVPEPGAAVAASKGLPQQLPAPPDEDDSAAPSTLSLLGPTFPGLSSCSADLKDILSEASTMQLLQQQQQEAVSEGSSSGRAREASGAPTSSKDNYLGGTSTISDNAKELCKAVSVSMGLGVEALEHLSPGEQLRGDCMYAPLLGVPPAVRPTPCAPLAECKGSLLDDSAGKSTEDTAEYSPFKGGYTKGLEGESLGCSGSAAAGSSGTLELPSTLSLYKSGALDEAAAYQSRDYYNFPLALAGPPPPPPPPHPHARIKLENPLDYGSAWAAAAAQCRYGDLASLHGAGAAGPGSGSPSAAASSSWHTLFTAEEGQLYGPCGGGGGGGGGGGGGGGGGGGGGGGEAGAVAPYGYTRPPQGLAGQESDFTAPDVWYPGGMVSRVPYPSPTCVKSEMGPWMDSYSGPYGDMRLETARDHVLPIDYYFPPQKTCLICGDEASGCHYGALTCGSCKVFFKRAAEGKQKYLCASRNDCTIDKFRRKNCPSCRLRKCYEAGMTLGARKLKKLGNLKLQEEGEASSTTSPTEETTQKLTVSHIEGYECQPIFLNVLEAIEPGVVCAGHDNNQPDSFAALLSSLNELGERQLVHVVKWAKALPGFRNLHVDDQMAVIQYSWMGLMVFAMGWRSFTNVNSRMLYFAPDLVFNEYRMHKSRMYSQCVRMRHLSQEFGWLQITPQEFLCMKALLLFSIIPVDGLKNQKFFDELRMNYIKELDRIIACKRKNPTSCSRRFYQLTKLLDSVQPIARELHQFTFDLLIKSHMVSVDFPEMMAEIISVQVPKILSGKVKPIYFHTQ
The settings on record: LNCaP, at 10 µM.

For series [13], the system named is MDA-MB-231. As to the kind of experiment: Antitumor activity against human MDA-MB-231 cells xenografted in nude mouse assessed as increase in Bax protein expression at 20 mg/kg, ip dosed once daily for 5 days per week for 28 days by SDS-PAGE and Western blotting method.
Series [14] deals with MDA-MB-231. As to the kind of experiment: Antitumor activity against human MDA-MB-231 cells xenografted in nude mouse assessed as increase in Bad protein expression at 20 mg/kg, ip dosed once daily for 5 days per week for 28 days by SDS-PAGE and Western blotting method.
In series [15] the test system is MCF7. As to the kind of experiment: Reduction in Mnk1 protein expression in human MCF7 cells at 0.63 uM to 20 uM after 24 hrs by SDS-PAGE and Western blotting method. The class given is functional, cell-based. In outline:
as §3

Active and inactive are the calls of the source. The rule behind the calls is not given here.

Regarding `CC1=C(/C=C/C(C)=C/C=C/C(C)=C\C(=O)Nc2cccc(F)c2)C(C)(C)CCC1n1ccnc1` (configuration not stated), the inhibition result in the series on MCF7 [1], with LNCaP [2], with MCF7 [3], with MDA-MB-468 [7], in the series on MDA-MB-468 [10] and in the series on MCF7 [15] was “Dose-dependent effect” each time. Further, the Activity result was “Non-toxic” in the series on Mus musculus, “Dose-dependent effect” in the series on MDA-MB-468 [4] and “Dose-dependent effect” in the series with MDA-MB-231 [5]. For the same compound, the outcome in the series on MDA-MB-231 [6], in the series on LNCaP [9], in the series on MDA-MB-231 [11], in the series with MDA-MB-231 [13] and in the series on MDA-MB-231 [14] was Active. The GI50 in [8] is 5.62 µM. The inhibition result in series [12] was “Active”.

With `CC1=C(/C=C/C(C)=C/C=C/C(C)=C\C(=O)NCc2ccc(O)cc2)C(C)(C)CCC1n1ccnc1` (configuration not stated), the inhibition result in the series on MCF7 [1], in the series with LNCaP [2], in the series with MCF7 [3], in the series on MDA-MB-468 [7], in the series on MDA-MB-468 [10] and in the series on MCF7 [15] was “Dose-dependent effect” in each case. Moreover, the Activity result is “Non-toxic” with Mus musculus, “Dose-dependent effect” in the series on MDA-MB-468 [4] and “Dose-dependent effect” with MDA-MB-231 [5]. For the same compound, the outcome in the series with MDA-MB-231 [6], in the series on LNCaP [9], with MDA-MB-231 [11], in the series on MDA-MB-231 [13] and with MDA-MB-231 [14] was Active. In series [8], the GI50 was determined as 3.54 µM. For the same compound, the inhibition result in series [12] was “Active”.
